38 compounds from PubChem BioAssay AID1229 (Sanford-Burnham Center for Chemical Genomics, 2008) can be followed below.

The campaign covered roughly 190,000 compounds. About 10 (0.005%) were called active. The list comes from a sample in which actives are over-represented; it also holds similar structures and randomly drawn compounds. Values without a mark were called inactive.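 The calls were made as follows: active = diaphorase activity raised at least twofold by the compound at 20 µM; inactive = activation factor below 2.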

The experiment in a line: compounds boosting diaphorase resazurin reduction – biochemical, uHTS, resorufin fluorescence, counter-screen for diaphorase-coupled primary assays, primary screen (AID 1229). The settings on record: Diaphorase/resazurin coupled assay, 16 min, at 20 µM, hits give high values, 1 = vehicle wells, 0 = NADH-free wells. An outline of the steps:
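Material: purified diaphorase enzyme from Clostridium kluyveri; Also added: 0.114 mM NADH and 0.1 mM resazurin, final amounts; Doses: single compound dose of 20 µM, 1% DMSO final; Times: 16 min enzyme reaction, ambient temperature; Detection: resorufin fluorescence, excitation 544 nm, emission 590 nm; Measure: increased resorufin signal from activators or reducing compounds.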
With `CCCCC(=O)Nc1ccc(C(=O)Nc2cc(C(F)(F)F)ccc2Cl)cc1`, the activation factor is 1. With `CN1C=CC=C/C1=C1\SC(=S)N(Cc2ccccc2)C1=O` the figure was 1; with `Cc1cccc2cc3c(N)c(C(=O)N4CCCc5ccccc54)sc3nc12`, 0.8. In the case of `Cc1cc(C)n(-c2nnc(N3CCN(c4ccccc4)CC3)nn2)n1` it was 0.9; in that of `O=C(c1ccc(F)cc1)n1cc(C(=S)N2CCOCC2)c2ccccc21`, 1; in that of `CCCn1c(=O)c2c(C(F)(F)F)cc(-c3cccs3)nc2n(CCC)c1=O`, 1.

Take `O=C1/C(=C/c2cccs2)CCC1C1CCCC1` (stereo not drawn): the activation factor was 0.9. In the case of `Cc1cc(F)ccc1S(=O)(=O)Nc1ncnc2scc(-c3ccc(F)cc3)c12`, the activation factor was 0.8.

As for `COc1ccccc1C(=O)Nc1ccc(OCc2nnc3c4ccccc4c(C)nn23)cc1`, the activation factor was 0.8.

For the compound `CC(C)Oc1c(Br)cc(Br)cc1/C=N/NC(N)=S`, the activation factor is 1. In the case of `COC(=O)CSc1ccc2nnc(CCNS(=O)(=O)c3ccc(C)cc3)n2n1` it was 0.7. For the compound `Cc1ccc(NN=Nc2nc3c([nH]2)c(=O)n(C)c(=O)n3C)cc1`, the activation factor was 0.6.

With `O=C(C1CC1)N1N=C2CCCCC2C1(O)C(F)(F)F` (stereo not drawn), the activation factor is 0.9. For `COC(=O)N/N=C/c1ccc(-c2ccc(Cl)c(Cl)c2)o1`, the activation factor was 0.9. With `C/C(Cn1nnc2ccccc21)=N\OC(=O)c1cc(F)c(F)cc1Cl` the figure was 0.9; with `COc1ccc(/C=C(\C#N)C(=O)NCCCn2ccnc2)cc1`, 1; with `CC(C)=CCCC1(C)C=Cc2c(ccc3c2[nH]c2cc(O)c(C)cc23)O1` (stereo not drawn), 0.8.

In the case of `Cc1cc(C)nc(SCC(=O)N(C)C)n1`, the activation factor is 1. With `CC1CCCCC1NC(=O)/C(C#N)=C/C=C/c1ccccc1[N+](=O)[O-]` (stereo not drawn) the figure was 0.8.

Take `CCO[C@H]1OC(C(=O)NCc2ccccc2)=C[C@@H](c2coc3ccccc3c2=O)[C@@H]1CCCO`: the activation factor was 0.8. With `CCOC(=O)C(NC(=O)CC(C)C)(Nc1sc2c(c1C(N)=O)CCCC2)C(F)(F)F` (stereo not drawn), the activation factor is 0.9.

Regarding `Fc1cc(Br)ccc1NC(=S)Nc1cccnc1`, the activation factor was 1. With `CN(C)S(=O)(=O)c1ccc(N2CCCC2=O)c([N+](=O)[O-])c1` the figure was 0.9. In the case of `COc1ccc(C(=O)O/N=C(\N)Cc2ccc(Cl)cc2Cl)cc1OC` it was 1; in that of `COc1ccc(/C=C/C(=O)c2ccc(NS(=O)(=O)c3ccc(C)cc3)cc2)cc1O`, 0.7; in that of `CCCc1nnc(SCC(=O)N2C(C)CCCC2C)n1CC` (stereo not drawn), 0.9. In the case of `Cc1ccc(NC(=O)OCCNC(=O)c2ccncc2)cc1` it was 1. As to `CCOc1ccc(N2C(=O)CN(c3cccc4ccccc34)C2=S)cc1`, the activation factor was 1. With `O=C(Cc1cccs1)Nc1nnc(SCc2ccc(F)cc2)s1` the figure was 0.9; with `C[n+]1ccc(/C=C/c2c[nH]c3ccccc23)cc1`, 1. With `Cn1cnnc1SCc1nnc(-c2ccccc2Br)o1` the figure was 1; with `O=C(CCc1n[nH]c(=O)[nH]c1=O)N/N=C/c1ccc(Br)o1`, 1.

`O=C(CNC(=O)c1ccccc1)NCC(=O)OCC(=O)c1ccccc1`: the activation factor is 1.1.

Take `CCC(C)N(C(=O)COC(=O)C1C(C(=O)OC)=C(C)NC(C)=C1C(=O)OC)C1CCS(=O)(=O)C1` (stereo not drawn): the activation factor was 0.9. In the case of `Cc1cc(Cl)ccc1C(=O)C1CCCN(C(=O)CCN2CCCO2)C1` (stereo not drawn) it was 1; in that of `Cc1cccc(OCCNC(=O)CSc2ccc(C(F)(F)F)cc2[N+](=O)[O-])c1`, 0.9; in that of `Cc1cc(NC(=O)CSc2nc3ccccc3n2CC(C)C)no1`, 0.8. Take `O=C(COc1cccc(F)c1)Oc1ccc(C(=O)c2ccccc2)cc1`: the activation factor was 0.9.
